From ChEMBL document CHEMBL3259704, “Second generation steroidal 4-aminoquinolines are potent, dual-target inhibitors of the botulinum neurotoxin serotype A metalloprotease and P. falciparum malaria” (J Med Chem, 2014)
The source made the active and inactive calls. The rule behind the calls is not given here.

How the values were obtained:
Plasmodium falciparum [1] = experiment: Resistance index, ratio of IC90 for CQ, MFQ-resistant Plasmodium falciparum TM91C235 clone Southeast asian isolate to IC90 for CQ, MFQ-susceptible Plasmodium falciparum D6 clone Sierra 1/UNC isolate; type: functional
Method in brief: (§1)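 SYBR Green I fluorescence (MSF) microtiter drug-sensitivity assay: malarial DNA content is the measure of in vitro parasite proliferation. Resistance index is the IC90 ratio of the resistant strain to D6.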

[2] = target: Botulinum neurotoxin type A (Clostridium botulinum) (UniProt P0DPI0); experiment: Inhibition of Clostridium botulinum BoNT/A-mediated SNAP-25 cleavage in chicken embryo neurons assessed as intact SNAP-25 level at […] preincubated for 45 mins followed by co-incubation with BoNT/A for 3.5 hrs by western blot analysis in presence of 25 uL of 100 nM antibiotic bafilomycin; design: scale not given: the % may be the effect or the level left
Botulinum neurotoxin type A (Clostridium botulinum), sequence (P0DPI0 2-448 limits assumed): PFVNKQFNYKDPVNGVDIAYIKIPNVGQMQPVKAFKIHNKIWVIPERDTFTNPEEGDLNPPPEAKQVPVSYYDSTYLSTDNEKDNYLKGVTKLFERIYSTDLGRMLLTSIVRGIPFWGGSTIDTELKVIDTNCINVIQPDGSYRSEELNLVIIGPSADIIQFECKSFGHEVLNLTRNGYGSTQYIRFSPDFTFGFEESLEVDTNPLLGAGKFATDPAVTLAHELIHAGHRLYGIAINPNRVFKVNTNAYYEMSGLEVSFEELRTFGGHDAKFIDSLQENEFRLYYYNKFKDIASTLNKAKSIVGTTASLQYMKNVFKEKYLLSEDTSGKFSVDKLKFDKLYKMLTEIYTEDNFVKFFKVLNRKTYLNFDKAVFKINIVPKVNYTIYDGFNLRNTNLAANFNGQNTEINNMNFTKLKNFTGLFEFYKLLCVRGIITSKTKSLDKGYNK

Plasmodium falciparum [3] = experiment: Antimalarial activity against CQ-resistant, MFQ-susceptible Plasmodium falciparum W2 clone Indochina 1 isolate assessed as inhibition of parasite proliferation by MSF assay; type: functional, organism-based; method in brief: as §1
[4] = target: Botulinum neurotoxin type A (Clostridium botulinum, UniProt P0DPI0); experiment: Inhibition of Clostridium botulinum recombinant BoNT/A light chain using N-terminal acetylated, C-terminal aminated SNAP-25 (187-203) as substrate by reverse-phase HPLC analysis
Botulinum neurotoxin type A, sequence (P0DPI0 2-448 limits assumed): as above
Method in brief: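 Same HPLC LC cleavage assay (pH 7.3 HEPES/Tween, BSA, excess Zn, 37 °C). […] Ki comes from velocity versus substrate at several inhibitor levels, globally fit to a competitive model.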

[5] = target: Botulinum neurotoxin type A (Clostridium botulinum) (UniProt P0DPI0); experiment: Inhibition of Clostridium botulinum BoNT/A-mediated SNAP-25 cleavage in chicken embryo neurons assessed as intact SNAP-25 level at […] preincubated for 45 mins followed by co-incubation with BoNT/A for 3.5 hrs by western blot analysis in presence of 5 uL of 100 nM antibiotic bafilomycin; design: scale not given: the % may be the effect or the level left
HepG2 = experiment: Cytotoxicity against human HepG2 cells assessed as cell viability after 48 hrs by MTT assay; type: cell-based; conditions: HepG2, 48 h
Plasmodium falciparum [6] = experiment: Resistance index, ratio of IC90 for CQ-resistant, MFQ-susceptible Plasmodium falciparum W2 clone Indochina 1 isolate to IC90 for CQ, MFQ-susceptible Plasmodium falciparum D6 clone Sierra 1/UNC isolate; type: functional; method in brief: as §1
[7] = Selectivity index, ratio of IC50 for human HepG2 cells to IC50 for CQ, MFQ-resistant Plasmodium falciparum TM91C235 clone Southeast asian isolate; type: toxicity, cell-based; conditions: read-out: Ratio IC50
Plasmodium falciparum [8] = experiment: Antimalarial activity against CQ, MFQ-susceptible Plasmodium falciparum D6 clone Sierra 1/UNC isolate assessed as inhibition of parasite proliferation by MSF assay; type: functional, organism-based; method in brief: as §1
Plasmodium falciparum [9] = experiment: Antimalarial activity against CQ, MFQ-resistant Plasmodium falciparum TM91C235 clone Southeast asian isolate assessed as inhibition of parasite proliferation by MSF assay; type: functional, organism-based; method in brief: as §1
PBMC = experiment: Cytotoxicity against human PBMC assessed as inhibition of cell survival after 72 hrs; type: cell-based
Method in brief: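 PBMC from heparinized healthy-donor blood (Histopaque) in RPMI-1640 with 10% FCS and PHA stimulation, 200 000 cells/well, with compounds in DMSO, 72 h at 37 °C, 6% CO2.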

[10] = target: Botulinum neurotoxin type A (Clostridium botulinum) (UniProt P0DPI0); experiment: Inhibition of Clostridium botulinum BoNT/A-mediated SNAP-25 cleavage in chicken embryo neurons assessed as intact SNAP-25 level at […] preincubated for 45 mins followed by co-incubation with BoNT/A for 3.5 hrs by western blot analysis; design: scale not given: the % may be the effect or the level left
[11] = target: Botulinum neurotoxin type A (Clostridium botulinum) (UniProt P0DPI0); experiment: Inhibition of Clostridium botulinum recombinant BoNT/A light chain using N-terminal acetylated, C-terminal aminated SNAP-25 (187-203) as substrate at 20 uM by reverse-phase HPLC analysis
Method in brief: (§2)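 Recombinant BoNT/A LC with SNAP-25 187–203 peptide substrate in 40 mM HEPES–0.05% Tween, pH 7.3, with 0.5 mg/mL BSA and 50 μM excess Zn, at 37 °C. Quenched with TFA; reverse-phase HPLC product/substrate peak areas give percent inhibition, run in duplicate.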

[12] = Selectivity index, ratio of IC50 for human HepG2 cells to IC50 for CQ-resistant, MFQ-susceptible Plasmodium falciparum W2 clone Indochina 1 isolate; type: toxicity, cell-based; conditions: read-out: Ratio IC50
[13] = Selectivity index, ratio of IC50 for human HepG2 cells to IC50 for CQ, MFQ-susceptible Plasmodium falciparum D6 clone Sierra 1/UNC isolate; type: toxicity, cell-based; conditions: read-out: Ratio IC50
[14] = target: Botulinum neurotoxin type A (Clostridium botulinum) (UniProt P0DPI0); experiment: Inhibition of Clostridium botulinum recombinant BoNT/A light chain using N-terminal acetylated, C-terminal aminated SNAP-25 (187-203) as substrate at 10 uM by reverse-phase HPLC analysis; method in brief: as §2
[15] = (§3) Half life in human liver microsomes; type: ADME; conditions: liver microsomes
Mus musculus = experiment: Toxicity in ICR mouse infected with Plasmodium berghei assessed as tissue damage at 40 to 160 mg/kg/day, po administered on day 3, 4 and 5 post-infection; type: organism-based; design: route oral; conditions: in vivo
[16] = (§4) Half life in mouse liver microsomes; type: ADME; conditions: liver microsomes
Plasmodium berghei = experiment: Antimalarial activity against Plasmodium berghei infected in ICR mouse assessed as host survival at 40 to 160 mg/kg/day, po administered on day 3, 4 and 5 post-infection measured on day 13 after infection; type: functional, organism-based
Liver microsome = experiment: as §3; type: ADME; conditions: microsomes
Liver = experiment: as §4; type: ADME; conditions: microsomes

SMILES | Ratio (Plasmodium falciparum [1]) | Activity [2] | IC50 (Plasmodium falciparum [3]) | IC90 (Plasmodium falciparum [3]) | IC50 [4] | Ki [4] | Activity [5] | IC50 (HepG2) | Ratio (Plasmodium falciparum [6]) | selectivity ratio [7] | IC90 (Plasmodium falciparum [8]) | IC50 (Plasmodium falciparum [9]) | IC90 (Plasmodium falciparum [9]) | IC50 (PBMC) | Activity [10] | inhibition [11] | selectivity ratio [12] | selectivity ratio [13] | IC50 (Plasmodium falciparum [8]) | further results
CC(=O)O[C@H]1C[C@H]2[C@@H]([C@H](OC(C)=O)C[C@@H]3C[C@H](N)CC[C@@]32C)[C@@H]2CC[C@H]([C@H](C)CCCNCCNc3ccnc4cc(Cl)ccc34)[C@@]12C | 1.25 | 81% | 161 nM | 235 nM | 810 nM | 3220 nM | 88% | 5610 nM | 1.33 | 38 | 176 nM | 147 nM | 220 nM | 7880 nM | 77% | 89.3% | 35 | 39 |  | 
CC(=O)O[C@H]1C[C@H]2[C@@H]([C@H](OC(C)=O)C[C@@H]3CC(NCCCNc4ccnc5cc(Cl)ccc45)CC[C@@]32C)[C@@H]2CC[C@H]([C@H](C)CCCNCCCNc3ccnc4cc(Cl)ccc34)[C@@]12C (mixture of isomers) |  |  | 108 nM |  |  | 171 nM |  | 4680 nM |  | 24 |  | 195 nM |  |  |  | 97.2% | 43 | 32 | 143 nM | inhibition [14]: Active
CC(=O)O[C@H]1C[C@H]2[C@@H]([C@H](OC(C)=O)C[C@@H]3C[C@H](N)CC[C@@]32C)[C@@H]2CC[C@H]([C@H](C)CCCN(C)CCNc3ccnc4cc(Cl)ccc34)[C@@]12C | 2.06 |  | 2.88 nM | 3.74 nM | 1140 nM |  |  | 14400 nM | 0.84 | 2330 | 4.46 nM | 6.18 nM | 9.2 nM | 2590 nM |  | 89.5% | 4990 | 4000 | 3.6 nM | half-life [15]: 1 h; Activity (Mus musculus): Non-toxic; half-life [16]: 1 h; Activity (Plasmodium berghei): inactive
CC(=O)O[C@H]1C[C@H]2[C@@H]([C@H](OC(C)=O)C[C@@H]3CC(NCCNc4ccnc5cc(Cl)ccc45)CC[C@@]32C)[C@@H]2CC[C@H]([C@H](C)CCCNCCNc3ccnc4cc(Cl)ccc34)[C@@]12C (some centres not stated) |  |  | 98.2 nM |  |  | 341 nM |  | 3770 nM |  | 30 |  | 124 nM |  | 302 nM |  | 96.5% | 38 | 32 | 120 nM | inhibition [14]: Active
CC(=O)O[C@H]1C[C@H]2[C@@H]([C@H](OC(C)=O)C[C@@H]3C[C@H](N(C)C)CC[C@@]32C)[C@@H]2CC[C@H]([C@H](C)CCCN(C)CCCNc3ccnc4cc(Cl)ccc34)[C@@]12C |  |  | 57 nM |  | 1290 nM |  |  | 5280 nM |  | 71 |  | 74.6 nM |  |  |  | 86.9% | 93 | 35 | 152 nM | half-life [15]: 1 h; half-life [16]: 1 h
CC(=O)N[C@@H]1CC[C@@]2(C)[C@@H](C1)C[C@@H](OC(C)=O)[C@@H]1[C@@H]2C[C@H](OC(C)=O)[C@]2(C)[C@@H]([C@H](C)CCCNCCNc3ccnc4cc(Cl)ccc34)CC[C@@H]12 | 1.09 | 36% |  | 62.2 nM | 2460 nM |  | 28% | 1920 nM | 1.96 | 126 | 31.8 nM | 15.2 nM | 34.6 nM |  | 16% | 74% | 126 | 116 | 16.6 nM | 
CC(=O)O[C@H]1C[C@H]2[C@@H]([C@H](OC(C)=O)C[C@@H]3C[C@H](N)CC[C@@]32C)[C@@H]2CC[C@H]([C@H](C)CCCN(CCC[C@@H](C)[C@H]3CC[C@H]4[C@@H]5[C@H](OC(C)=O)C[C@@H]6C[C@H](N)CC[C@]6(C)[C@H]5C[C@H](OC(C)=O)[C@]34C)CCNc3ccnc4cc(Cl)ccc34)[C@@]12C | 1.54 | 93% | 78 nM | 105 nM | 3050 nM |  | 96% | 1650 nM | 0.92 | 19 | 114 nM | 85.9 nM | 175 nM |  | 89% | 82.2% | 21 | 19 |  | 
CC(=O)O[C@H]1C[C@H]2[C@@H]([C@H](OC(C)=O)C[C@@H]3C[C@H](O)CC[C@@]32C)[C@@H]2CC[C@H]([C@H](C)CCCNCCNc3ccnc4cc(Cl)ccc34)[C@@]12C | 2.58 |  |  | 10.7 nM | 4680 nM |  |  | 2730 nM | 2.08 | 407 | 5.13 nM | 6.71 nM | 13.3 nM | 2810 nM |  | 69.4% | 415 | 938 | 2.91 nM | t1/2 (Liver microsome): 7 min; t1/2 (Liver): 0.5 h
